Source: PubChem BioAssay AID1735 (Vanderbilt High Throughput Screening Facility, 2009)
Inconclusive results are not listed. Activity calls are given as the source filed them.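 How the source made its calls: active means sigmoid dose curve converging in at least two of three replicates, including loose fits with few points beside the midpoint; inactive means curve converging in fewer than two replicates.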

tested on: HEK293 thallium flux, FluoZin-2 fluorescence, ouabain+bumetanide; experiment: parental HEK thallium flux modulation, ouabain plus bumetanide, dose response, counter-screen for KCC2 modulator project, HEK cells, counterscreen 2 (AID 1735)
Procedure, shortened: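 Test system: HEK cells; Medium: HEPES-buffered HBSS with 0.2 mM ouabain and 2 mM bumetanide; Dosing: 11 points, 3-fold steps, from 30 µM; Schedule: overnight plating, 10–20 s after thallium read; Measured by: FluoZin-2 fluorescence.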

Point of comparison: `O=[N+]([O-])c1ccc(-c2cn(-c3ccccc3F)c(=S)[nH]2)cc1`, EC50 0.52 µM. Against it:
- N=C1SCC(=O)N1c1ncc(Cc2cccc(Cl)c2)s1 — 5.8-fold higher, 3.03 µM
- CCOc1ccc2nc(SC3CC(=O)N(c4cccc(OC)c4)C3=O)sc2c1 (stereo not drawn) — 6.2-fold higher, 3.2 µM
- COC(=O)[C@@H](NC(=O)O[C@@H]1C(=O)c2ccc(OC)cc2O[C@H]1c1cccc(C(F)(F)F)c1)C(C)C — within 1.5-fold, 0.612 µM
- COC(=O)c1sccc1NC(=S)OC — 3-fold higher, 1.58 µM
- Cc1onc(-c2ccccc2Cl)c1C(=O)NC(=S)Nc1ccc(C(C)C)cc1 — 2.1-fold lower, 0.246 µM
- O=C(NC(=S)Nc1nc(-c2cccc([N+](=O)[O-])c2)cs1)c1cc(Cl)ccc1Cl — within 1.5-fold, 0.689 µM
- Cc1ccc(-c2n[nH]c(=S)n2/N=C/C=C\c2ccccc2[N+](=O)[O-])cc1 — within 1.5-fold, 0.643 µM
- CC(=O)c1cccc(NC(=S)NC(=O)c2ccc(C)cc2)c1 — 3-fold higher, 1.58 µM
- CCOc1[nH]n(-c2ccccc2)c(=O)c1C=Nc1ccc(F)cc1F — 4.2-fold higher, 2.2 µM
- NC(=S)N=Nc1c(O)n(Cc2ccc(F)cc2)c2ccccc12 — 4.2-fold higher, 2.2 µM
- COc1ccc(N2C(=S)N=C(Nc3cccc(C)c3)C23CCCCC3)cc1 — 5-fold higher, 2.62 µM
- COc1ccc(Cn2c(=S)[nH]c3ccccc32)cc1 — within 1.5-fold, 0.397 µM
- Cc1nn(-c2nc3ccccc3[nH]2)c(N)c1-c1ccccc1 — 4.7-fold higher, 2.46 µM

For `O=C(NC(=S)Nc1ccc2c(c1)OCO2)c1ccc(Cl)cc1`, the EC50 was 0.0585 µM (inactive).
With `CCOCCCNC(=O)c1ccc(-n2c(=S)[nH]c3ccccc3c2=O)cc1` the EC50 was 24.2 µM (inactive).
In the case of `S=C(NCCc1ccccc1)N/N=C/c1cccc(Cl)c1Cl`, the EC50 is reported as 14.3 µM (inactive).
For `NC(=S)N=Nc1c(O)n(Cc2ccccc2)c2ccccc12`, the EC50 was 0.0883 µM (inactive).
